Source: PMC3057960 (Cancer research, 2010)
Peptide text beside a SMILES is read from it.

Key:
[1] = Repeated imaging in immunocompetent mice, immune response; format: in vivo, mouse; settings: up to 6 imaging sessions over 8 months, data not shown
[2] = Stability in mouse serum by radio HPLC; format: in vitro ADME; settings: tracer in PBS with equal volume of mouse serum, 37°C, 4 hours
Outline: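 Radiotracer in PBS was mixed with an equal volume of mouse serum and incubated at 37°C. Samples taken at 1 and 4 hours were quenched with one volume of solvent A (99.9% H2O, 0.1% TFA) plus one volume of DMF, centrifuged, passed through a 0.2 micron spin filter and analysed by radio HPLC.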

[3] = Ex vivo biodistribution in healthy mice; settings: mouse, iv, total radioactivity
Outline: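 Healthy mice (N=5) were anaesthetised and given 66.3-70.6 μCi (2.45-2.61 MBq) of radiolabelled test compound in 150 μl PBS by tail vein, then euthanised 1 hour post-injection. Organs were removed, weighed and gamma counted, giving %ID/g or %ID/cm3. Soft-tissue density was taken as 1 g/cm3. Lung density was lung weight divided by CT volume from pre-injection CT. Mean ± standard error mean.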

[4] = In vivo stability: urine metabolite analysis by radio HPLC; settings: mouse urine collected 1 hour post-injection, 3 mice
Outline: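 Urine was collected 1 hour after tail-vein injection of radiolabelled test compound (66.3-70.6 μCi in 150 μl PBS) from 3 of the healthy biodistribution mice. Samples were diluted to 1 mL with solvent A (99.9% H2O, 0.1% TFA) and analysed by radio HPLC.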

Question: For CC(C)C[C@@H]1NC(=O)[C@@H]2CSSC[C@@H](C(=O)NCC(N)=O)NC(=O)[C@H](Cc3ccccc3)NC(=O)CNC(=O)[C@H](CC(N)=O)NC(=O)[C@@H]3CCCN3C(=O)CNC(=O)[C@@H]3CSSC[C@H](NC(=O)[C@H]([C@@H](C)O)NC(=O)[C@H](CC(C)C)NC(=O)[C@@H]4CCCN4C(=O)[C@@H]4CCCN4C(=O)[C@H](CC(N)=O)NC(=O)[C@H](CC(=O)O)NC(=O)CNC(=O)[C@H](CCCNC(=N)N)NC(=O)[C@@H]4CCCN4C(=O)[C@H](CCCNC(=N)N)NC(=O)[C@@H]4CCCN4C(=O)[C@@H](NC(=O)CNC(=O)CN4CCN(CC(=O)O)CCN(CC(=O)O)CCN(CC(=O)O)CC4)CSSC[C@H](NC(=O)CNC(=O)[C@H](C)NC1=O)C(=O)N[C@@H](C(C)C)C(=O)N3)C(=O)N[C@@H](CO)C(=O)N[C@@H](CCC(N)=O)C(=O)N[C@@H](CC(=O)O)C(=O)N[C@@H](CO)C(=O)N[C@@H](CC(=O)O)C(=O)N2 [^64Cu-DOTA-knottin 2.5F, metal not drawn] (HELM PEPTIDE1{[O=C(O)CN1CCN(CC(=O)O)CCN(CC(=O)[*:2])CCN(CC(=O)O)CC1].G.C.P.R.P.R.G.D.N.P.P.L.T.C.S.Q.D.S.D.C.L.A.G.C.V.C.G.P.N.G.F.C.G.[am]}$PEPTIDE1,PEPTIDE1,3:R3-25:R3|PEPTIDE1,PEPTIDE1,15:R3-27:R3|PEPTIDE1,PEPTIDE1,21:R3-33:R3$$$V2.0; N-terminus and C-terminus assumed), which “Acute immune response on repeated imaging” value [1] is on record?
Answer: without the observation of an acute immune response

Question: And the Serum stability [2]?
Answer: highly stable

Question: What about the tissue uptake per volume at 1 h ([3]; kidneys) of the same compound?
Answer: 11.4 ± 1.45 %ID/mL

Question: And the tissue uptake per volume at 1 h ([3]; stomach, intestine, spleen, liver)?
Answer: 1.28 to 2.53 %ID/mL

Question: And the “Stability in vivo, excretion in urine” value [4]?
Answer: mainly excreted intact
